From PubChem BioAssay AID504511 (The Scripps Research Institute Molecular Screening Center, 2011)
Active and inactive are the calls of the source.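 Rule for the calls: active = cytotoxic compound whose concentration leaving half the cells alive is below 5 µM in either medium; inactive = the rest.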

Assay: viability loss of mouse T cells – cell-based, absorbance, serum-free and serum media, cytotoxicity control for PAFAH2 inhibitor project, late-stage follow-up (AID 504511)
Details: BW5147 murine T cells viability, WST-1 absorbance
Method in brief: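 System: BW5147-derived murine T cells; Buffer or medium: RPMI without or with fetal calf serum; Dosing: Seven-point fivefold dilution series, top final dose 50 µM; Timing: 48 h cell exposure, 37 °C; Technique: colorimetric WST-1 formazan absorbance; Read-out: half-cytotoxic concentration as > highest dose retaining >50% survival; Repeats: quadruplicate wells per concentration.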

Row | SMILES | CC50 (serum-free media) | CC50 (with FCS)
1 | O=C(N1CCCC1)n1ncc(-c2ccc(-c3ccccc3)cc2)n1 | 35 µM (inactive) | > 50 µM (inactive)
2 | O=C(N1CCCC1)n1ncc(-c2ccc(Oc3ccccc3)cc2)n1 | 48 µM (inactive) | > 50 µM (inactive)
